pIC50: −log10 of the molar value.
Tests used:
DNA polymerase beta = DNA polymerase beta (Homo sapiens, UniProt P06746); assay: Inhibition of human DNA polymerase beta
Outline: (§1)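 Each enzyme–compound pair was tested in duplicate over 0.8 to 100 μM, with 100 μM as the highest dose. Each run included a no-inhibitor control, a solvent dilution (0.016 to 2% DMSO) and the relevant reference inhibitor. Percent inhibition at 100 μM was recorded for polymerase γ.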

[1] = molecular target: T1, DNA polymerase subunit gamma-1 (Homo sapiens, UniProt P54098); assay: Inhibition of human DNA polymerase gamma; outline: as §1
T1 sequence (P54098 whole entry): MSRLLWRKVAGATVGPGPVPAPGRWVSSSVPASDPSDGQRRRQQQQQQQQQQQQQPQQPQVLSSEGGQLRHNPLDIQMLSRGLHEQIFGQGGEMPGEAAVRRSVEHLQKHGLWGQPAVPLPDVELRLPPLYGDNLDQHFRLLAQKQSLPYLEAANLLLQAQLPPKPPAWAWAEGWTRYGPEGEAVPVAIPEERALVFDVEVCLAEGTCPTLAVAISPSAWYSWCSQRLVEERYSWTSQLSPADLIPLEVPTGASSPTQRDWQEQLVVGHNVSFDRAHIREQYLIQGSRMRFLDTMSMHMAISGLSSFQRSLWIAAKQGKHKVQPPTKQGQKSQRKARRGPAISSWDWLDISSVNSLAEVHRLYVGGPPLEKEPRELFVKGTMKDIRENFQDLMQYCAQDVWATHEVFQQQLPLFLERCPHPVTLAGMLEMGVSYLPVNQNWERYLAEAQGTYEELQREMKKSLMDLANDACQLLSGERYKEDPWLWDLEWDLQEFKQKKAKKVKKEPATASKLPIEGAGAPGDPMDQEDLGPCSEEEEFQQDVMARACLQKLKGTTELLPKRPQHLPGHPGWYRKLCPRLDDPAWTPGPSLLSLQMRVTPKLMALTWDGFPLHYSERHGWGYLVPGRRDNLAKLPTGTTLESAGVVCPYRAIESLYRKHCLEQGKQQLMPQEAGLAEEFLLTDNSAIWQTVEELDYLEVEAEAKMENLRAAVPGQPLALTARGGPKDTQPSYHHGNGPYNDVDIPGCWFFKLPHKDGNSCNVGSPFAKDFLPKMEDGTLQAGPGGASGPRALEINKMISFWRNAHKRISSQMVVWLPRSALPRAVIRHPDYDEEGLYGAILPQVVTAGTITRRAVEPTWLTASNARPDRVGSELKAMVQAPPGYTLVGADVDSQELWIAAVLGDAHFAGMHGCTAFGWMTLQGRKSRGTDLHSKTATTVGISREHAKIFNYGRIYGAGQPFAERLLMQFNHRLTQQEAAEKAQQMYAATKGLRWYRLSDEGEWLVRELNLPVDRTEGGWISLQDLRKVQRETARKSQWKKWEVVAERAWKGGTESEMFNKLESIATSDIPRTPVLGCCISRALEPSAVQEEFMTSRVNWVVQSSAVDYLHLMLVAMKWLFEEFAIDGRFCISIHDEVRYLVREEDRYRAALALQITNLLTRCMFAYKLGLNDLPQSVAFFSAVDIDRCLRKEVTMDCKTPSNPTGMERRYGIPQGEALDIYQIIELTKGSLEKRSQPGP

[2] = molecular target: T2, DNA polymerase alpha catalytic subunit (Homo sapiens, UniProt P09884); assay: Inhibition of human DNA polymerase alpha; outline: as §1
T2 sequence (P09884 whole entry): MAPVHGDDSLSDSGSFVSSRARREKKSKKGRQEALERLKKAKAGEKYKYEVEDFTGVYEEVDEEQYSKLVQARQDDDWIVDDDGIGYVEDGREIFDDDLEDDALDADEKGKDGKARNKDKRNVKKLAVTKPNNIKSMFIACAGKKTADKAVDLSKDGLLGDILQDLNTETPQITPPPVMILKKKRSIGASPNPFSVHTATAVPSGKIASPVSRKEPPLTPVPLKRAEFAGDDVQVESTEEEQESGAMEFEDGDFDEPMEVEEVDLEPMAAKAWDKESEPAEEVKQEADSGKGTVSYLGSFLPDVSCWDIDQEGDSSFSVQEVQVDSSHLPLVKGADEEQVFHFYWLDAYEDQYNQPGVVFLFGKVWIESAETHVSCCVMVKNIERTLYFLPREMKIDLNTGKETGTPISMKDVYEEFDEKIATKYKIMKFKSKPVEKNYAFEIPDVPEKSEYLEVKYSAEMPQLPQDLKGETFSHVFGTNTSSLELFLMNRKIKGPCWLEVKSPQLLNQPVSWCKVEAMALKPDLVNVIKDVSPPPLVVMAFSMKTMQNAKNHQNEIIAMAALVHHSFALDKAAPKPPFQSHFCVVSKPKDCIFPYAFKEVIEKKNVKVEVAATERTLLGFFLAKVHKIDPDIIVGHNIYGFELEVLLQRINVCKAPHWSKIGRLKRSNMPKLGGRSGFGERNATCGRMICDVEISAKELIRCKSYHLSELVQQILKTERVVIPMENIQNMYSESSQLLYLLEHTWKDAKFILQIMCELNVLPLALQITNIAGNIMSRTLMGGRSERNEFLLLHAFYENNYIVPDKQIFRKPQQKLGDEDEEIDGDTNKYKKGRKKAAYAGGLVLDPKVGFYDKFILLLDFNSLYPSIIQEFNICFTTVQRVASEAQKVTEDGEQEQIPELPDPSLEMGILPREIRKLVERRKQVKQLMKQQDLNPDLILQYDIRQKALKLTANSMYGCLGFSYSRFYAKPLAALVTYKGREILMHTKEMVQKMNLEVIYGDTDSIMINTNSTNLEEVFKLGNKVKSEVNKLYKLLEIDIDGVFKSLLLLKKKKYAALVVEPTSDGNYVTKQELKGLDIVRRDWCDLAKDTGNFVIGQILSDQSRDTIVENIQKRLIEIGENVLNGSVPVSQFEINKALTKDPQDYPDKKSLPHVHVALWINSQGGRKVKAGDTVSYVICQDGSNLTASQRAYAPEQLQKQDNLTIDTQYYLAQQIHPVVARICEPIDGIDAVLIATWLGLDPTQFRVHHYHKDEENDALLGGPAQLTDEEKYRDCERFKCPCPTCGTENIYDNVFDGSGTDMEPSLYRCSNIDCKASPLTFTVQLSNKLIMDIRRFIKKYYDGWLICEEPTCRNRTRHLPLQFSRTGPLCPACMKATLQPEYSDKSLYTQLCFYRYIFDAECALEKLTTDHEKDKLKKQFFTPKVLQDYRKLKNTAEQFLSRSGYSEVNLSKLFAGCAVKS

Translocator protein [3] = molecular target: T3, Translocator protein (Homo sapiens, UniProt P30536); assay: (§2) Inhibition of peripheral benzodiazepine BZD receptor by radioligand binding assay
Outline: (§3)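 Radioligand binding assays for the GABA-A central BZD receptor and the peripheral BZD receptor were run as a single experiment in duplicate.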

Translocator protein [4] = molecular target: T3, Translocator protein; assay: as §2; outline: as §3; remark: listed apart in the source

T3 sequence (P30536 whole entry): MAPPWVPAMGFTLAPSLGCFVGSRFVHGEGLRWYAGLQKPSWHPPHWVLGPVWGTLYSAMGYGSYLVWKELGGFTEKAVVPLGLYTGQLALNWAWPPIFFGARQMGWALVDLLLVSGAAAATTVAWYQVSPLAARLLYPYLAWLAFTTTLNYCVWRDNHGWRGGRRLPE

| pIC50 (DNA polymerase beta) | pIC50 [1] | pIC50 [2] | pIC50 (Translocator protein [3]) | pIC50 (Translocator protein [4]) | Compound |
| --- | --- | --- | --- | --- | --- |
| < 4.00 | < 4.00 | < 4.00 | – | – | COc1ccc(C2C3C(=O)CC(C)(C)CC3=Nc3ccccc3N2C(C)=O)cc1OCc1ccccc1 (stereo not drawn) [10-acetyl-11-(3-(benzyloxy)-4-methoxyphenyl)-3,3-dimethyl-2,3,4,5,10,11-hexahydro-1H-dibenzo[b,e][1,4]diazepin-1-one] |
| – | – | – | < 4.52 | < 4.52 | CC(=O)N1c2cccc(O)c2N=C2CC(C)(C)CC(=O)C2C1c1ccc(OCc2ccccc2)cc1Cl (stereo not drawn) [10-acetyl-11-(4-(benzyloxy)-2-chlorophenyl)-6-hydroxy-3,3-dimethyl-2,3,4,5,10,11-hexahydro-1H-dibenzo[b,e][1,4]diazepin-1-one] |
| < 4.00 | < 4.00 | < 4.00 | – | – | CC(=O)N1c2ccccc2N=C2CC(C)(C)CC(=O)C2C1c1ccc(Cl)cc1Cl (stereo not drawn) [10-acetyl-11-(2,4-dichlorophenyl)-3,3-dimethyl-2,3,4,5,10,11-hexahydro-1H-dibenzo[b,e][1,4]diazepin-1-one] |
